Assay results from different studies.
Lines come from different studies, so protocols differ.
Cell line: HepG2
Observed: cell growth or viability

SMILES	assay	conditions	inhibition [%]
Cc1cc(=O)oc2ccc(-c3cc(-c4cccs4)nc(N)n3)c(O)c12	MTT	32 µg/mL, 72 h	14
Cc1cccc(/C=N/NC(=O)c2ccc(Nc3cc(C)nc4c(O)cccc34)cc2)n1	MTT	20 µM	45.4
O=C(CN1C(=O)/C(=C/c2ccc(C(F)(F)F)cc2)SC1=S)Nc1ccccc1	MTT	10 µM	11.2
CCOC(=O)c1c(C)ncn1CC(c1cn(C)c2ccc([N+](=O)[O-])cc12)c1cn(C)c2ccc([N+](=O)[O-])cc12	MTS	20 µM, 24 h	10.2
CCOc1ccc(/C=C2\SC(=S)N(CC(=O)Nc3ccccc3)C2=O)cc1	MTT	10 µM	34.3
Cc1cc(Nc2ccc(C(=O)N/N=C/c3ccc[nH]3)cc2)c2cccc(O)c2n1	MTT	20 µM	43.9
O=C(CN1C(=O)/C(=C/c2ccc(Cl)cc2)SC1=S)Nc1ccccc1	MTT	10 µM	21.2
Cc1cc(Nc2ccc(C(=O)N/N=C/c3ccnc(Cl)c3)cc2)c2cccc(O)c2n1	MTT	20 µM	42.4
Cc1cc(=O)oc2ccc(-c3cc(-c4ccc(Br)cc4)nc(N)n3)c(O)c12	MTT	2 µg/mL, 72 h	0
O=C(CN1C(=O)/C(=C/c2ccc(Cl)cc2Cl)SC1=S)Nc1ccccc1	MTT	10 µM	8.03
Cc1ccc(-c2cc(-c3ccc4oc(=O)cc(C)c4c3O)nc(N)n2)cc1	MTT	2 µg/mL, 72 h	0
O=C(CN1C(=O)/C(=C/c2cccc(F)c2)SC1=S)Nc1ccccc1	MTT	10 µM	7.27
Cc1cc(Nc2ccc(C(=O)N/N=C/C3CCCCC3)cc2)c2cccc(O)c2n1	MTT	20 µM	45.4
O=C(CN1C(=O)/C(=C/c2cccs2)SC1=S)Nc1ccccc1	MTT	10 µM	11.8
COc1ccc(/C=N/NC(=O)c2ccc(Nc3cc(C)nc4c(O)cccc34)cc2)cc1O	MTT	20 µM	34.6
Cc1cc(=O)oc2ccc(-c3cc(-c4cccc(Cl)c4)nc(N)n3)c(O)c12	MTT	8 µg/mL, 72 h	0
CCCCCCCCCCCCCCCCOP(=O)([O-])OCC[N+](C)(C)C	MTS	20 µM, 24 h	37.9
Cc1cc(Nc2ccc(C(=O)N/N=C/c3cccc(Oc4ccccc4)c3)cc2)c2cccc(O)c2n1	MTT	20 µM	51.7
